Screening results deposited in PubChem by several laboratories.
PABP FP inh = PABP-poly(A) binding inhibition; PABP-poly(A) RNA binding, fluorescence polarization; calls only at 35 µM; hit rate 1% among 290,000;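 further: calls also rest on retests at 20 µM and on dose response follow-up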
VIM-2 inh = blocks Pseudomonas aeruginosa VIM-2 metallo-beta-lactamase; inhibition, % at 5.6 µM; hit rate 0.89% among 290,000; purified VIM-2, nitrocefin hydrolysis, epi-absorbance fluorescence; AID 1527;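 active means inhibition above the mean of all tested compounds plus 3 SD, cutoff set per screening run, cut at about 7.5% in these data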;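 further: red hydrolysis product quenches plate fluorescence so inhibitors raise well fluorescence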
PABP1 MLLE inh = inhibitors of microRNA-mediated deadenylation, human PABP1 MLLE binding | P11940 | GST-MLLE / FITC-PAM2 fluorescence polarization | inhibition, % at 20 µM | hit rate 0.36% among 360,000; in the data active means inhibition above about 35%, passing the limit was not always enough
IMP-1 inh = blocks Pseudomonas aeruginosa IMP-1 metallo-beta-lactamase; purified IMP-1, nitrocefin hydrolysis, epi-absorbance fluorescence; inhibition, % at 5.6 µM; hit rate 0.45% among 290,000;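 active means inhibition above the mean plus 3 SD of all compounds in the same screening run, cut at about 4.5% in these data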
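Assay system: purified recombinant IMP-1 beta-lactamase. Input: IMP-1 0.2 nM before substrate addition. Buffer or medium: Zinc- and detergent-supplemented HEPES buffer, pH 7.1. Schedule: 25 °C, 15 min preincubation, 25 min reaction. Signal: Epi-absorbance fluorescence, 480 nm excitation, 530 nm emission. Evaluation: percent inhibition from optical density relative to buffer-blank wells.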
eIF4H inh = inhibitors of RNA binding by human eIF4H | eIF4H fluorescence polarization binding assay | hit rate 0.94% among 290,000 | Q15056 | inhibition, % at 35 µM;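 further: calls also rest on retests at 20 µM and on dose response follow-up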
Hits are given with their value; n = inactive; u = inconclusive; x = not tested or not shown; + = active, no number. An excerpt weighted towards active compounds, which were near 2.2% of everything screened. Unless noted, how the calls were made is not given here.

SMILES	PABP FP inh	VIM-2 inh	PABP1 MLLE inh	IMP-1 inh	eIF4H inh
O=C1CSC(=S)N1c1cccnc1	n	n	40	n	n
O=C(CCCc1nc(-c2ccc(Cl)cc2)no1)NC1CCCC1	n	n	n	n	n
CC(C)NC(=O)C1CCN(Cc2cccc(OCc3ccccc3)c2)CC1	x	x	n	x	x
COc1ccc(-c2nc3ccc(N4CCN(C)CC4)cc3c(=O)[nH]2)cc1	n	8.1	n	n	n
CN(C)S(=O)(=O)c1cccc(NC(=S)Nc2cccc3cnccc23)c1	n	12	n	n	n
CC(O)CNc1nc2sc3c(c2c(=O)n1Cc1ccco1)CCCCC3 (stereo unspecified)	n	n	n	n	n
CC(C)(C)c1ccc(OCC(=O)NNC(=O)c2cccnc2)cc1	n	n	n	n	n
C/C=C(/C)C(=O)Nc1cccc(C2=NOC3(C2)C[C@@H](C(N)=O)N(C(=O)[C@H]2CCC(=O)N2)C3)c1 (stereo partly specified)	n	x	n	x	n
O=C(CSc1ncnc2ccccc12)Nc1ccc2c(c1)OCCO2	n	n	n	n	n
CC(COc1ccccc1)N(CCCl)Cc1ccccc1 (stereo unspecified)	+	n	n	n	+
O=C(COc1ccc2c3c(c(=O)oc2c1)CCCC3)N1CCN(c2ccc(F)cc2)CC1	n	n	n	n	n
O=C(NC1=NCCS1)c1csc2ccccc12	n	n	36	n	n
O=C(O)CCn1c(-c2ccccn2)nc2ccccc21	n	n	n	n	91
COCCN1CN(S(=O)(=O)c2cccc(Cl)c2)c2nc3ccccc3nc21	n	n	n	n	n
CCCC1c2ccc(C)n2CCN1C(=O)Nc1ccccc1Cl (stereo unspecified)	n	n	n	n	u
O=C(O)c1cccc2c1C(=O)c1cccc3snc-2c13	n	8.3	n	n	n
C=CCc1c(C)nc(SC)nc1Nc1ccc(C(C)=O)cc1	n	8.1	n	n	n
O=C(CNCc1ccncc1)Nc1cc(S(=O)(=O)N2CCCCC2)ccc1Cl	n	n	n	n	104
Cc1ccc(N(CC(=O)NC2CCCCC2)C(=O)CCC(=O)Nc2nccs2)cc1	n	n	n	n	n
NC(=O)c1c(NC(=O)c2ccccc2F)sc2c1CCC2	x	x	n	x	x
Cc1ccc(CSc2nnc(SCC(=O)N/N=C/C=C/c3ccco3)s2)cc1	n	n	n	n	n
COc1ccc(CCNC(=O)c2ccc(C)s2)cc1OC	n	n	n	n	n
COc1cc(/C=C2\CCCc3c2nc2ccccc2c3C(=O)O)cc([N+](=O)[O-])c1O	+	n	n	n	80
CCOc1ccc(/C=C2/Sc3ccc(C(=O)NCC4CCCO4)cc3N(C)C2=O)cc1OC (stereo unspecified)	x	8.6	n	n	x
COc1ccc(-c2nn(C)c(=O)c3ccccc23)cc1CNC(=O)c1ccco1	n	8.9	n	n	n
SMILES	PABP FP inh	VIM-2 inh	PABP1 MLLE inh	IMP-1 inh	eIF4H inh
COCCCN1C2=C(C(=O)CC(C)(C)C2)C(c2ccc(O)c(OC)c2)C2=C1CC(C)(C)CC2=O	n	n	n	n	n
COC(=O)CSc1nnc2cc(C)c3ccccc3n12	n	10	n	n	n
Cc1cnc(CNC(=O)CC2C(=O)NCCN2Cc2cccc(F)c2F)cn1 (stereo unspecified)	+	n	n	n	81
COc1ccc(-c2ccc(C(=S)N3CCN(C(C)=O)CC3)o2)cc1	n	n	n	8.5	n
Cc1cc(-c2[nH]nc3c2C(c2cccc(O)c2)C(C#N)=C(N)O3)c(C)s1 (stereo unspecified)	n	n	n	6.8	n
NC1=NC(=O)/C(=C/c2cccc(-c3ccc(S(N)(=O)=O)cc3)c2)S1	+	n	n	n	90
O=c1cc2c(nn1Cc1ccccc1Cl)-c1ccccc1CC2	n	n	n	n	n
CCn1c(SC(=O)NC2CCCCC2)nnc1-c1cccs1	n	11	n	n	n
CSc1nc(N(C)CCO)c2sc3nc(-c4ccco4)c4c(c3c2n1)CCC4	+	n	n	11	79
Cc1c(C(=O)C(=O)N2CC=C(c3ccccc3)CC2)c2ccccc2n1C	n	n	n	n	n
Cc1cc2ccccc2n1CCNC(=O)COc1ccccc1	+	x	n	x	n
Cc1cccc(N2CCN(C(=O)c3ccccn3)CC2C)c1 (stereo unspecified)	+	n	n	n	u
Cc1ccc2nc3c(c(Nc4cccc(O)c4)c2c1)CCC3	n	9.4	n	n	n
CCC1(C)Cc2c(C#N)c(N)sc(=S)c2CO1 (stereo unspecified)	n	n	n	n	n
COc1ccc(-c2ccc(C3C(C#N)=C(N)Oc4n[nH]c(C)c43)o2)cc1 (stereo unspecified)	+	n	n	n	u
COc1cccc(/C=C2\SC(=S)N(CCC(=O)Nc3ccc(O)cc3)C2=O)c1	n	n	n	n	n
O=C1NNC(c2ccccc2)=N/C1=C\c1ccccc1Cl	n	n	n	n	n
c1cnc2nc(-c3ccc4c(c3)OCO4)cn2c1	n	n	n	n	n
CCC(C)[C@H](NC(=O)N1CC(=O)Nc2ccccc21)C(=O)N1CCC(C(=O)O)CC1 (stereo partly specified)	x	n	n	n	x
CCC(=O)Nc1ccc(-c2nnc(SCC(=O)Nc3nccs3)n2C)cc1	+	n	n	n	n
Cc1ccc(S(=O)(=O)N2C[C@H]3C(=O)C[C@@H](c4ccc(Cl)cc4)N(S(=O)(=O)c4ccc(C)cc4)[C@H]3C[C@H]2c2ccccc2)cc1	x	x	n	x	x
CCc1ccc(NC(=S)N2CCNC(=O)C2CC(=O)OC)cc1 (stereo unspecified)	+	n	n	n	n
C=CC[N+](C)(C)CCN1C(=O)C2C(c3ccccc3)C=CC(c3ccccc3)C2C1=O (stereo unspecified)	n	n	n	n	n
N#Cc1c(N2CCN(c3ccc(F)cc3)CC2)nc(N)c2c(N)nc3c(c12)CC(=O)N3C1CC1	+	n	n	n	u
CCOC(=O)CSc1nc(C)c(C(C)=O)cc1C(N)=O	n	n	n	n	n
SMILES	PABP FP inh	VIM-2 inh	PABP1 MLLE inh	IMP-1 inh	eIF4H inh
COc1ccc2nc(N3CCCCC3)c(C#N)cc2c1	n	n	40	n	n
CCOc1ccccc1C1NC(=O)c2ccccc2N1 (stereo unspecified)	x	x	n	x	x
COc1ccc(C(Cl)=C(c2ccc(OC)cc2)c2ccc(OC)cc2)cc1	n	n	n	12	n
CN(C(=O)COC(=O)c1ccc(Cl)c(S(=O)(=O)N2CCCCC2)c1)C1(C#N)CCCCC1	x	x	n	x	x
CC(C)(O)P(=O)(O)CCc1ccccc1	n	n	n	n	n
COc1ccccc1C(=O)N/C(=C\c1cn(S(=O)(=O)N(C)C)c2ccccc12)C(=O)NCCCN1CCOCC1	n	n	n	n	n
CC1=CCC(C(=O)O)(C(=O)N/N=C/c2cccs2)C(c2ccc(F)cc2)C1 (stereo unspecified)	n	n	n	n	n
